Experimental data: PMC5943194 (Environmental science and pollution research international, 2017)
Entries after “also recorded” stand apart in the source; their conditions may differ.

Experiments:
[1] = tested on: ER target gene TFF1 mRNA in MCF-7 cells; experiment: Induction of TFF1 mRNA in MCF-7 cells; format: cell-based, human; settings: 25 μM, 24 h
Summary of the method: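 MCF-7 cells (passages 15–18) were moved to phenol red-free DMEM/F12 with 5% charcoal/dextran FBS and 1% non-essential amino acids. After 24 h in fresh medium they were treated for 24 h with 25 μM test compound. TFF1 mRNA was quantified by one-step qRT-PCR (PBGD reference, comparative Ct) and expressed relative to maximal induction by E2 (15 pM). Three independent experiments, n=6.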

[2] = tested on: CYP2B6 mRNA (CAR-dependent); experiment: CAR-agonistic response: induction of CYP2B6 mRNA in differentiated HepaRG cells; format: cell-based, human; settings: human, differentiated HepaRG cells
Summary of the method: (§1)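 Differentiated HepaRG cells (passages 7–9) were grown 14 days in growth medium, then 14 days in differentiation medium, and returned to growth medium 3 days before a 24 h exposure to test compound (0.01–25 μM). CYP2B6 and CYP3A4 mRNA were measured by qRT-PCR (PBGD reference, comparative Ct) relative to PB (2 mM) and RIF (50 μM), respectively. EC25/EC50 were taken from dose-response curves.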

[3] = tested on: CAR-dependent CYP2B6 mRNA in HepaRG cells; experiment: as above; format: cell-based, human; settings: CYP2B6 mRNA, HepaRG, 24 h, relative to PB (2 mM)
Summary of the method: as §1

[4] = tested on: ER target gene TFF1 mRNA in MCF-7 cells; experiment: Modulation of E2-induced TFF1 mRNA in MCF-7 cells; format: cell-based, human; settings: 25 μM, 24 h, co-exposure with E2
Summary of the method: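 MCF-7 cells (passages 15–18) in phenol red-free DMEM/F12 with 5% charcoal/dextran FBS were co-exposed for 24 h to test compound (25 μM) plus E2 (5 pM). TFF1 mRNA was measured by qRT-PCR: RT 50°C 20 min, 95°C 15 min, then 40 cycles of 95°C 15 s/60°C 60 s. PBGD was the reference gene, with comparative Ct analysis. Three independent experiments, n=6.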

[5] = biological target: T1, estrogen receptor (ER) (Homo sapiens, UniProt P03372); experiment: ER-CALUX assay, ER-antagonistic activity, co-exposure with E2; format: cell-based; settings: T47D.Luc cells, 24 h; for ER-antagonistic Response at 25 μM (% of E2 response): in the presence of E2 (5 pM); for Modulation of E2-dependent induction of luciferase activity, in words: combined exposure with E2 (5 pM)
T1 sequence (P03372 whole entry): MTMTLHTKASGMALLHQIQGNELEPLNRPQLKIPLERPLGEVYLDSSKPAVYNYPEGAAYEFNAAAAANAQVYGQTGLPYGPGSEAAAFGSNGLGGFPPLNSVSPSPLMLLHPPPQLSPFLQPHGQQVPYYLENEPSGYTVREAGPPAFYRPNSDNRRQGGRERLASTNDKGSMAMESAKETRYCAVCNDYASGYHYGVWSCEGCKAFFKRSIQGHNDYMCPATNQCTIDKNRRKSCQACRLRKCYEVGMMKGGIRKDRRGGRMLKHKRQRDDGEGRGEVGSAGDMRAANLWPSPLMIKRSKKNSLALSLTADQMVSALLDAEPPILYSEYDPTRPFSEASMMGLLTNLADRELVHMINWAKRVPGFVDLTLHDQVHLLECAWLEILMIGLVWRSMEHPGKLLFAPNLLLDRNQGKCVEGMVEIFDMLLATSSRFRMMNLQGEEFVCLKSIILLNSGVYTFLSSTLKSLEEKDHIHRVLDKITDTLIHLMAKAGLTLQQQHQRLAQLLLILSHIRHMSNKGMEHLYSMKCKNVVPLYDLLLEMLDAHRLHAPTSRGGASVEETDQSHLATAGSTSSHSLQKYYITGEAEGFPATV
Summary of the method: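 ER-CALUX in T47D.Luc cells (passages 22–25) kept in phenol red-free DMEM/F12 with 5% charcoal/dextran FBS. Test compound in DMSO was co-exposed with E2 (5 pM) for 24 h, then cells were lysed at pH 7.8 and luciferase read. IC25/IC50 are concentrations inhibiting E2-induced luciferase by 25/50%, calculated from full dose-response curves. Three independent experiments in triplicate.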

[6] = tested on: PXR-dependent CYP3A4 mRNA in HepaRG cells; experiment: PXR-agonistic response: induction of CYP3A4 mRNA in differentiated HepaRG cells; format: cell-based, human; settings: 24 h
Summary of the method: as §1

[7] = biological target: T1, estrogen receptor (ER); experiment: ER-CALUX assay, ER-agonistic activity; format: cell-based; settings: T47D.Luc cells, 24 h; for ER-agonistic Response at 10 μM (% of E2max): relative to E2 (15 pM)
Summary of the method: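 T47D.Luc cells (passages 22–25) stably carry pEREtataLuc and were exposed in phenol red-free DMEM/F12 with 5% charcoal/dextran FBS. Cells were seeded at 20,000 cells/cm2 and dosed 24 h later with test compound in DMSO for 24 h. They were then lysed (10 mM Tris, 2 mM DTT, 2 mM EGTA, pH 7.8) and luciferase measured. RLU minus DMSO control gave fold induction relative to E2 (15 pM) maximum.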

[8] = tested on: RyRs; settings: ref Pessah et al. 2009; cited from earlier work
[9] = tested on: AR; settings: ref Hamers et al. 2011; cited from earlier work
[10] = tested on: AR target gene PSA mRNA in LNCaP cells; experiment: Suppression of DHT-induced PSA mRNA in LNCaP cells; format: cell-based, human; settings: 25 μM, 24-h co-exposure to 1 nM DHT
Summary of the method: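 LNCaP cells (passages 4–6) were grown in RPMI-1640 with 10% FBS, then moved to phenol red-free RPMI-1640 with 5% dextran/charcoal-treated serum. After 24 h in fresh medium they were co-treated for 24 h with test compound and DHT (1 nM). PSA mRNA was measured by qRT-PCR (PBGD reference, comparative Ct) and expressed relative to DHT alone. Three independent experiments, n=6.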

[11] = tested on: all cell lines (T47D.Luc, MCF-7, LNCaP, HepaRG); experiment: Cytotoxicity, neutral red assay; format: cell-based, human; settings: up to 25 μM concentration
[12] = tested on: ER; settings: ref Hamers et al. 2011; cited from earlier work
[13] = CYP3A4 mRNA, relative to RIF (50 μM)

SMILES	Estrogenicity (TFF1 mRNA induction), in words [1]	EC50 at 24 h [2]	CAR-agonistic Maximum response at 5 μM (% of PB max) [3]	CAR-agonistic response EC25 [3]	Effect on E2-induced TFF1 gene expression, in words [4]	ER-antagonistic Response at 25 μM (% of E2 response) [5]	Modulation of E2-dependent induction of luciferase activity, in words [5]	PXR-agonistic Maximum response at 25 μM (% of RIF max) [6, 13]	ER-mediated activity (induction of luciferase), in words [7]	ER-agonistic Response at 10 μM (% of E2max) [7]	Activity towards RyR, in words [8]	AR activity in luciferase reporter gene assays, in words [9]	Antiandrogenic activity (suppression of DHT-induced PSA mRNA), in words [10]	Cytotoxicity [11]	ER activity in luciferase reporter gene assays, in words [12]	PXR-dependent CYP3A4 mRNA induction, in words [6]	PXR-agonistic response EC25 [6, 13]
Clc1ccc(Cl)c(-c2c(Cl)ccc(Cl)c2Cl)c1Cl [(+)-PCB 136, 2,2',3,3',6,6'-hexachlorobiphenyl]	relatively high estrogenicity	6.6 µM	38 % of PB max	1.0 µM	significantly potentiated the E2-induced TFF1 gene expression	123 % of E2 response	slightly potentiated E2-dependent induction of luciferase activity	17 % of RIF max	estrogenic; also recorded: strong ER-mediated activity	89 % of E2max	no significant activity towards the RyR						
Clc1ccc(Cl)c(-c2c(Cl)ccc(Cl)c2Cl)c1Cl (racemic) [(±)-PCB 136, 2,2',3,3',6,6'-hexachlorobiphenyl]					significantly potentiated the E2-induced TFF1 gene expression	81 % of E2 response			intermediate effect	63 % of E2max		AR-antagonistic	significant antiandrogenic activity	no cytotoxicity was observed	ER-agonistic		
Clc1ccc(Cl)c(-c2c(Cl)ccc(Cl)c2Cl)c1Cl [(−)-PCB 136, 2,2',3,3',6,6'-hexachlorobiphenyl]			51 % of PB max	0.7 µM	inactive	27 % of E2 response	exhibited antiestrogenic effects, especially at higher concentrations	38 % of RIF max	did not induce a significant increase of luciferase activity	27 % of E2max	activate RyRs					significantly more potent inducer of PXR activity than (+)-PCB 136; also recorded: significantly more potent inducer of CYP3A4 mRNA than (+)-PCB 136	7.4 µM
